The results in this text go back to ChEMBL document CHEMBL4513216, “Probing the Open Global Health Chemical Diversity Library for Multistage-Active Starting Points for Next-Generation Antimalarials” (ACS Infect Dis, 2020).

Each structure is given as a SMILES string.

A short description of this data set: Toxicity liver stage against HepG2, at 10uM. Format: cell-based. The arrangement: test concentration 10 uM, cell line HepG2-A16-CD81EGFP. As to conditions: human, HepG2-A16-CD81EGFP cells; read-out: INHIBITION
In a few lines:
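Uninfected HepG2-A16-CD81EGFP cells, 3 × 10^3 per well, 1536-well, plated on prespotted compound at 10 μM final, parasite-free screening media added to match infected plates; puromycin 10 μM positive, DMSO 0.5% negative; run in parallel with 48 h PbLuc assay at 37 °C, 5% CO2; viability by CellTiter-Glo luminescence, normalized to controls.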
Take `O=C(NCCc1cc2nc(-c3ccncc3)ccn2n1)C1CCOCC1`: the cytotoxicity at 10 µM turned out to be 4.59%.
For the compound `CN(C)CCn1c(=O)oc2ccc(NC(=O)CC(C)(C)C)cc21`, the cytotoxicity at 10 µM is -2.28%.
Under `Cc1cc(-c2cc(N)c(=O)n(CC(=O)N3CCCC(C)C3)n2)c(C)o1` (stereo not drawn) stands 4.62%; under `CN1CC2(CCN(c3ncnc4c3CCNC4)CC2)OC1=O`, -3.2%.
In the case of `COC(=O)c1ccc(NS(=O)(=O)c2cnc(NC(C)=O)s2)cc1`, the cytotoxicity at 10 µM amounted to 9.35%.
Under `O=C(NCCc1ccccn1)c1[nH]nc2c1CCCC2` stands 8.41%.
With `CC(C)c1noc(CN2CCCN(Cc3cccs3)CC2)n1`, the cytotoxicity at 10 µM was -6.86%.
On to `Cc1ccc(F)cc1S(=O)(=O)NCc1cccc(C(=O)N2CCCC2)c1`, for which the cytotoxicity at 10 µM is -15.1%.
Take `O=C(c1cc(C2CC2)on1)N1CCC(Oc2ncccc2Cl)CC1`: the cytotoxicity at 10 µM was 5.37%.
The result for `c1ccc(OCc2nnc3n2CCN(CC2CCOCC2)C3)nc1` reads 1.65%; that for `CCn1cc(CN2CCCN(C(=O)CCN3CCCC3=O)CC2)cn1`, 0.428%; that for `O=C(NCC(Cc1cccc(F)c1)N1CCCC1=O)c1ccc(=O)[nH]n1` (stereo not drawn), -0.634%.
With `CCOc1cccc(CCNC(=O)Cc2ccccc2O)n1`, the cytotoxicity at 10 µM was -2.55%.
The result for `CN(C)C(C)(C)CNC(=O)C(C)(C)c1ccccc1F` reads -11.2%; that for `COCCN1C[C@@H](C)[C@@]2(COCCN(C(=O)c3cnc(C)cn3)C2)C1`, -0.665%.
The result for `Cc1nc(NC(=O)COCC2CC2)ccc1Br` reads -1.51%; that for `COCCN1CCC(CNC(=O)C2(c3cc(C)cc(C)c3)CC2)CC1`, -7.94%.
The result for `CC(C)C[C@H](NC(=O)CNC(=O)OC(C)(C)C)C(=O)OC(C)(C)C` reads 11.9%; that for `CCOc1ncnc2c1CCN(Cc1cccs1)CC2`, 10.2%.
Take `NC(=O)c1cccc(CCNC(=O)N2CCCC2)c1`: the cytotoxicity at 10 µM was -3.88%.
In the case of `Cc1cc(C(=O)N2CCCC3(COCCN(CCN(C)C)C3)C2)no1` (stereo not drawn), the cytotoxicity at 10 µM was found to be 3.22%.
Consider `Cc1ccccc1C(=O)N1CCOCC1CN(C)C` (stereo not drawn), for which the cytotoxicity at 10 µM is -2.1%.
The result for `O=C(C1CCCC1)N1CCC2(CC1)OCCO2` reads 2.53%; that for `COCC1CCN(C(C(=O)O)c2c(F)cccc2OC(C)C)CC1` (stereo not drawn), 0.515%.
Take `CC(C)CCCNC(=O)Nc1ccc(F)c(C(N)=O)c1`: the cytotoxicity at 10 µM is -2.73%.
The result for `CC(C)c1nnc(CN2CC(n3cccn3)Cc3ccccc32)o1` (stereo not drawn) reads -146%; that for `COc1c(C)cnc(CN2CCCC2c2noc(C)n2)c1C` (stereo not drawn), -3.75%.
The result for `c1cncc(COC[C@@H]2CCC[C@]23CNCCO3)c1` reads -96.1%; that for `CN(Cc1ccsc1)C(=O)Nc1ccc(S(C)(=O)=O)cc1`, -4.77%; that for `CC(C)(C)c1cc(C(=O)NCCn2nc3ccccn3c2=O)[nH]n1`, -29.5%.
Regarding `COCCN(Cc1ccccn1)C(=O)CC1OCCc2sccc21` (stereo not drawn), the cytotoxicity at 10 µM was -54.8%.
The result for `N#Cc1cccc(CN2CCCC2c2ccc[nH]2)c1` (stereo not drawn) reads -11.9%.
Turning to `CC(C)c1nc2n(n1)CC(NCc1nc(-c3ccsc3)no1)CC2` (stereo not drawn), the cytotoxicity at 10 µM was -5.39%.
Under `CC(C)C(Sc1nnnn1C1CC1)C(=O)NCc1ccccc1` (stereo not drawn) stands -3.46%; under `CCc1noc(CN(CCS(C)(=O)=O)C(C)(C)C)n1`, -0.718%; under `COCc1nc2nc(O)c3c(n2n1)NC(=O)CC3c1ccc(SC)cc1` (stereo not drawn), 1.22%.
The result for `COc1ccccc1C(=O)N1CC(Cc2nccc3ccn(C)c23)C1` reads -0.619%; that for `Cc1ccc(NCc2ccco2)cc1N1CCOC1=O`, -10.6%.
Under `CCOCCCNc1ncc(-c2cccc(F)c2)c(-c2nccn2C)n1` stands 12.5%; under `CCc1ccc2nc(C)cc(C(=O)NC[C@@H]3CCNC[C@H]3O)c2c1`, -3%.
Consider `Cc1cc(F)ccc1N1CCC(N2C[C@@H](C)[C@@](C)(O)C2)CC1`, for which the cytotoxicity at 10 µM is 8.79%.
Turning to `Cc1cc(NC2CCc3nc(C)nn3C2)n2ncnc2n1` (stereo not drawn), the cytotoxicity at 10 µM was -6.29%.
For the compound `C[C@@H]1CN(C2(C(=O)N(C)C)Cc3ccccc3C2)C[C@H](C)O1`, the cytotoxicity at 10 µM was -5.19%.
As for `COc1cccc(CCC2CCCN(C(C)=O)C2)c1` (stereo not drawn), the cytotoxicity at 10 µM is -15.9%.
The result for `Cc1ncnc2c1CCN(C(=O)c1ccoc1)CC2` reads 6.73%; that for `CC(C)N(Cc1ccccc1)Cc1nnsc1Cl`, -9.44%.
`COCCCNC(=O)Nc1cccc(Cl)c1-n1cccn1`: the cytotoxicity at 10 µM came to 1.13%.
In the case of `CC(NC(=O)Nc1nccs1)c1ccc(S(C)(=O)=O)cc1` (stereo not drawn), the cytotoxicity at 10 µM was found to be 7.04%.
Under `COCCCN1CCN(CCOC)C(C)C1` (stereo not drawn) stands -13.4%.
In the case of `CCCC(=O)N(C)Cc1nc(N2CCCC2)ncc1-c1ccncc1`, the cytotoxicity at 10 µM turned out to be 9.76%.
Under `O=C(NC[C@]12COC[C@H]1CN(Cc1ccncc1)C2)c1ccno1` stands -72.1%; under `CCC(CC)c1nnc(NC(=O)N2CCCC(NC(C)=O)C2)s1` (stereo not drawn), 5.9%.
The result for `O=C(N[C@@H]1CN(Cc2cccc(F)c2)C[C@H]1O)c1cscn1` reads -4.66%; that for `Cc1cccc(CN2CCOCC3(CCN(C4CCOCC4)C3)C2)n1` (stereo not drawn), -0.124%.
The result for `CCC(NCc1nccn1C)c1nc(C(F)(F)F)cs1` (stereo not drawn) reads 0.245%; that for `O=C(O)CN(Cc1ccsc1)CC1CCCO1` (stereo not drawn), -4.39%.
In the case of `CCc1ocnc1C(=O)N1CCCC1c1noc(C2CC2)n1` (stereo not drawn), the cytotoxicity at 10 µM is -4.45%.
`CN(CCc1ccccn1)C(=O)c1cn(CCN2CCNCC2)nn1`: the cytotoxicity at 10 µM was -8.48%.
Under `O=C1CCCc2[nH]c(=O)c(C(=O)N(CC3CCCCC3)C3CC3)cc21` stands -2.56%; under `Cc1ccc(NC(=O)NCCc2ccncc2C)c(N(C)C)n1`, 12.9%; under `CC(Nc1ccc(CCN2CCOCC2)cc1)C(=O)N(C)CCC#N` (stereo not drawn), -8.93%.
`CC(C)NC(=O)N(Cc1cc(O)nc2ccccc12)C(C)C`: the cytotoxicity at 10 µM came to 0.266%.
Under `CN1C(=O)CC2(CCN(Cc3cnn(C)c3)CC2)c2ccccc21` stands 15.7%; under `Cc1cnc(-c2nc(C3CCN(Cc4ccccc4Cl)CC3)no2)cn1`, -5.85%.
As for `CSc1nnc(CC2CCN(C(=O)Cc3ccncc3)CC2)n1C`, the cytotoxicity at 10 µM is -46.7%.
The result for `CCc1noc(C2CCCCN2C(=O)c2cc(C)oc2C)n1` (stereo not drawn) reads 8.57%; that for `COc1ccccc1CNC(=O)c1ccccc1-n1cnc(CN)c1`, -10.6%.
With `CC(=O)NC(C)(C)c1noc(C2(C#N)CCCCC2)n1`, the cytotoxicity at 10 µM came out at 7.57%.
The result for `O=C(c1ccc(Cl)cc1)N1CCC(N2CCCNC2=O)CC1` reads 8.55%; that for `COC(=O)CCN(CC1CCOC1)C1CC1` (stereo not drawn), -9.66%; that for `c1cnc(NCc2cncc3c2CCN(Cc2cccs2)C3)nc1`, 7.33%.
Take `CC(C)CC(NC(=O)CN(C)C(=O)c1ccco1)c1cccs1` (stereo not drawn): the cytotoxicity at 10 µM was -1.24%.
The result for `Cc1cc(N2CCC(Cc3ccccc3)CC2)ncn1` reads 3.51%.
As for `COCCC(=O)Nc1cnn(COc2ccc(F)cc2Cl)c1`, the cytotoxicity at 10 µM is -8.68%.
Regarding `COCC(=O)N1CCC2(CC1)CC(c1cnn(C)c1)C(=O)N2` (stereo not drawn), the cytotoxicity at 10 µM came out at 7.25%.
On to `O=C(c1cnc(-c2cccs2)s1)N1CCCC(n2ccnc2)C1` (stereo not drawn), for which the cytotoxicity at 10 µM is -12.8%.
The result for `Cc1occc1C(=O)Nc1cnn(CCN2CCOCC2)c1` reads -10%.
For the compound `Cc1nc([C@H]2C[C@@H]3CCN(C(=O)c4ccnnc4)C[C@H]3O2)sc1C`, the cytotoxicity at 10 µM is 1.01%.
Take `O=C(c1ccc2nccnc2c1)N1CCN(CCO)[C@@H]2CS(=O)(=O)C[C@@H]21`: the cytotoxicity at 10 µM is -10.4%.
Regarding `COC(=O)c1ccc(OCCn2cnc(C#N)n2)cc1`, the cytotoxicity at 10 µM is -2.01%.
Under `O=C(CS(=O)(=O)Cc1cccc(Br)c1)Nc1cn[nH]c1` stands 0.575%.
In the case of `CN(Cc1ccon1)c1nc(-c2ccccn2)nc2c1CCNCC2`, the cytotoxicity at 10 µM is -2.45%.
Under `COc1c(F)cc(NCC(=O)NC(C)(C#N)C2CC2)cc1F` (stereo not drawn) stands -3.82%; under `CN1CCCc2cc(-c3cncn3CCNC3CCS(=O)(=O)C3)ccc21` (stereo not drawn), -2.42%.
Consider `CN1CC(=O)N(c2ccccc2)CC12CCN(CC1CCOCC1)C2` (stereo not drawn), for which the cytotoxicity at 10 µM worked out at 4.22%.
The result for `CC1c2ncc(COc3cccnc3)n2CCN1Cc1ccco1` (stereo not drawn) reads -105%; that for `CC(C)c1nc(N2CCN3CCCC3C2)c2cnn(C)c2n1` (stereo not drawn), -11.9%; that for `CCCc1nnnn1Cc1cn2c(C)cccc2n1`, -8.51%.
The result for `CN1CCN(Cc2cscn2)CC(C(=O)N(C)C)C1` (stereo not drawn) reads -5.61%.
The result for `CCCN1CCCC1c1nc(Cc2ccc(F)cc2)no1` (stereo not drawn) reads -2.74%; that for `Cc1ccccc1-n1cc(CNC(=O)CC2C(=O)NCCN2C)cn1` (stereo not drawn), 2.4%.
`O=C1[C@H]2CN(S(=O)(=O)c3cccs3)C[C@H]2CN1CC1CC1`: the cytotoxicity at 10 µM was 2%.
With `Cc1nn(C)c(Cl)c1C1CCCN1c1ncnc2sccc12` (stereo not drawn), the cytotoxicity at 10 µM turned out to be 20.8%.
The result for `CC(C)Nc1cc(-c2c[nH]nc2C2CCN(C(=O)C3CC3)C2)ccn1` (stereo not drawn) reads 85%; that for `O=C1NC2(CCNCC2)CC1c1ccncc1` (stereo not drawn), -60.7%; that for `O=S(=O)(CCN1CCN(c2ccccc2O)CC1)c1ccc(Cl)cc1`, 14.4%.
Under `CCN(C(=O)CN1CCCC1c1cc(C)no1)c1ccccc1C` (stereo not drawn) stands -0.264%; under `CC(Cn1cccn1)NC(=O)N1CCN(Cc2ccsc2)CC1` (stereo not drawn), -11.6%.
